High-throughput results: PubChem BioAssay, several laboratories
ARFGAP1 inh: rat ARFGAP1 inhibition. Q62848. Arfgap1-stimulated ARF1 GTP hydrolysis, GDP FP detection. inhibition, % at 16.5 µM. actives 0.26% (n = 360,000). AID 651572;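 active = inhibition above a per-plate limit, mean inhibition of low control wells plus 3 SD, cut at about 25% in these data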;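 note: 0% = DMSO wells with enzyme and 100% = wells lacking Arfgap1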
Target sequence (Q62848 1-136 limits assumed): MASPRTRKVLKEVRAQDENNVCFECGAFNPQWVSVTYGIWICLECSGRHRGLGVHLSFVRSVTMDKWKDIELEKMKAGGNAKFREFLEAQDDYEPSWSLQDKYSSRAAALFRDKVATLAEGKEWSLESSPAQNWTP
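Material: truncated rat Arfgap1 GAP domain; Incubation: compound-enzyme preincubation 20 min, reaction 120 min, detection 60 min, 25 °C; Read-out: percent inhibition of Arfgap1-stimulated GTP hydrolysis; Technique: FP, GDP Alexa 633 tracer displaced from anti-GDP antibody, 620/688 nm; Controls: No-Arfgap1 wells (100%) versus DMSO full-reaction wells (0%); Replication: single well per compound.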
procasp3 activ: activates human procaspase-3 | P42574 | recombinant procaspase-3 D3A, Ac-DEVD-pNA absorbance 405 nm | activation, % at 8.5 µM | actives 0.11% (n = 330,000) | AID 463141;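 active = activation above the mean of all tested compounds plus 3 SD, cut at about 21% in these data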;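 note: 0% = DMSO alone and 100% = DMSO wells spiked with extra 5 µM PC-3 D3A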
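assay system = Procaspase-3 D3A mutant | signal = absorbance at 405 nm, 0 and 120 min | times = 1 h preincubation plus 2 h reaction at 25 °C | repeats = single replicate | read-out = % activation between DMSO and enzyme-spiked controls | medium = Zinc-free HEPES saline buffer with Triton X-100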
LANA-H2B inh: blocks KSHV LANA binding to histone H2A/H2B; cell-free LANA-H2A/H2B peptide, fluorescence polarization; actives 0.6% (n = 320,000); inhibition, % (no concentration beside the values); Q9QR71; in the data active = inhibition mostly above about 10%, no sharp cut-off; inactive = mostly below about 6.7%
procasp7 counter: counter-screen: procaspase-7 (human) activation; actives 0.093% (n = 330,000); P55210; activation, % at 8.5 µM; recombinant procaspase-7, Ac-DEVD-pNA absorbance 405 nm; D23A/D198A/D206A triple mutant, cannot self-cleave; scale: DMSO 0, 5 µM enzyme 100;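 active = percent activation above the screen-wide mean plus 3 SD, cut at about 25% in these data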
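Replicates: singlicate. Assay system: Procaspase-7 triple mutant (PC-7 D3A). Signal: 405 nm absorbance of p-nitroaniline. Times: 1 h preincubation, 2 h reaction. Buffer or medium: Zinc-free HEPES pH 7.4 with 300 mM NaCl, 0.01% Triton X-100. Also added: DEVD-pNA substrate. Benchmarks: DMSO wells as 0%, DMSO with 5 µM added PC-7 as 100%.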
ASAP1 inh: inhibitors of human ASAP1 ArfGAP activity; Q9ULH1; ASAP1-stimulated ARF1 GTP hydrolysis, GDP FP detection; inhibition, % at 16.5 µM; actives 0.19% (n = 360,000); in the data active = inhibition above about 25%;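 note: 0% = vehicle with enzyme and substrate and 100% = no enzyme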
Target sequence (Q9ULH1 325-724 limits assumed): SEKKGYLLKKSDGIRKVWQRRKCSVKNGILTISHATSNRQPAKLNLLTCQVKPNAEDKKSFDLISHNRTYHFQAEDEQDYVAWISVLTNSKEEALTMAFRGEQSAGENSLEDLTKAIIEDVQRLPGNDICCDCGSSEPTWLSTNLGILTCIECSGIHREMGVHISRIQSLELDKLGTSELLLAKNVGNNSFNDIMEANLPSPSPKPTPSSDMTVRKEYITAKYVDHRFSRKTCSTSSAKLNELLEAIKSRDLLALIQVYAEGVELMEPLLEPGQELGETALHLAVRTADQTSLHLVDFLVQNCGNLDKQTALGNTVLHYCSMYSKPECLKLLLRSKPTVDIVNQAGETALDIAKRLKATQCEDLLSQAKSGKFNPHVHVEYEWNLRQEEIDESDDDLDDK
CR mimetic SO: yeast age-related superoxide inhibition as caloric restriction mimetic | S. cerevisiae aged cells, superoxide DHE fluorescence; active compounds read low | superoxide response (% of plate mean), % at 10 µM | actives 0.18% (n = 330,000);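 active = superoxide response under a set limit, about three screen SD below normal, cut at about 65% in these data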;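 note: yeast aged for seven days with compound at 30 °C before DHE staining; 100% = average MFI of all compound-treated wells on the plate with controls excluded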
Superoxide pick: confirmation of caloric restriction mimetics inhibiting yeast age-related superoxide; actives 1% (n = 850); shares compounds with CR mimetic SO; S. cerevisiae aging, superoxide DHE fluorescence; active compounds read low; superoxide response (% of plate), % at 10 µM;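 active = superoxide signal below 65% of the plate average of sample wells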;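 note: cells aged with compound for 7 days at 30 degrees C before staining; 100% equals mean DHE fluorescence of all compound wells on the plate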
DHE fluor count: DHE fluorescence interference, counter-screen artifact. shares compounds with CR mimetic SO. S. cerevisiae BY4741, flow cytometry; active compounds read low. fluorescence response, % at 10 µM. 850 tested, under 10 active;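 active = fluorescence response below 15%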;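 note: percent of the mean fluorescence averaged over all compound wells on the plate; lower means stronger quenching of DHE signal or ROS scavenging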
An asterisk follows results filed as active; · = no result given. Rows were chosen to be rich in hits. Some 1.2% of all compounds tested hit in one or more screens of this group.

SMILES	ARFGAP1 inh	procasp3 activ	LANA-H2B inh	procasp7 counter	ASAP1 inh	CR mimetic SO	Superoxide pick	DHE fluor count
COc1ccc(CCNc2nc(=S)[nH]c3cc(OC)c(OC)cc23)cc1OC	6	10	11	8	3	63*	99	97
Cc1ccc(NC(=O)C(OC(=O)c2ccc(F)cc2)c2ccccc2)cc1Cl (stereo not drawn)	1	2	5	2	16	87	·	·
O=C(C1CCCO1)N1CCN(c2c3c(nc4cc(-c5ccc(F)cc5)nn24)CCC3)CC1 (stereo not drawn)	-3	0	1	0	-4	63*	98	103
CCc1c(C)nc2cc(-c3ccc(Cl)cc3)[nH]n2c1=O	-10	1	-2	-7	-1	92	99	97
O=C1C(Cl)=C(NCC2CCCO2)C(=O)N1c1cccc(Cl)c1Cl (stereo not drawn)	0	6	3	22	-8	117	·	·
COC(=O)N1C[C@H](OCc2ccccc2)[C@H]2C[C@@H]1c1ccccc1O2	11	·	·	·	-4	·	·	·
CC1(C)C(=O)Nc2ccccc2N1C(=O)COC(=O)COc1ccc(C#N)cc1	2	-12	10	2	0	89	·	·
OC(CSc1c(Cl)cccc1Cl)CN1CCN(c2ccc(F)cc2)CC1 (stereo not drawn)	4	-4	4	4	4	81	·	·
COC(=O)Cc1nnn2c1[C@H](C)[C@@H](OC)c1cccc(Cl)c1-2	0	·	·	·	2	·	·	·
COC(=O)[C@]12C[C@H](CC(=O)N3CCCCC3)C(=O)N(Cc3ccccc3)C1=C[C@H](C(C)(C)C)O[C@@H]2C	-9	·	·	·	8	·	·	·
CCC1(CC)C(=O)N(C)C(=O)NC1=Nc1ccc(OC)cc1	8	-1	-1	4	9	119	·	·
O[C@H]1C[C@H](c2ccc(Cl)cc2)N(Cc2cccs2)C[C@@H]1n1cc(-c2ccc(F)cc2)nn1	2	·	·	·	-1	·	·	·
Cc1cc(C)c(C#N)c(SCC(=O)Nc2ccccc2C)n1	20	-3	4	-3	-7	106	·	·
CC(C)Nc1ncnc2c1cnn2-c1ccc(Cl)cc1	6	9	0	-3	5	98	90	91
COc1ccc(-c2nnc3n(CCc4ccccc4)c(=O)c4ccccc4n23)c(OC)c1	-2	-6	1	6	3	116	·	·
CCn1c2ccccc2c2cc([N+](=O)[O-])ccc21	3	0	7	1	0	98	99	93
CCOc1ccc2c(c1)C(C)=CC(C)(C)N2	-10	-6	-67	-15	6	65*	103	90
CCOc1ccccc1NC(=O)Cc1coc2ccc(C)cc12	4	-6	-384	8	-8	85	·	·
O=C(Nc1nc(OCC(F)(F)F)cnc1/C=C\c1ccccc1)c1ccccc1	12	·	·	·	-4	·	·	·
COc1cc(C(=O)Nc2ccc(NC(=O)c3ccccc3)nc2)cc(OC)c1OC	10	-1	0	1	7	89	·	·
CCCCOc1ccc(C)cc1CN(CCO)CCO	10	-2	0	3	1	106	·	·
COc1cc(NC(=O)c2cc3c(=O)n(C)c4ccccc4c3n2C)cc(OC)c1OC	-6	-6	0	-3	-10	111	·	·
COc1ccc(NC(=O)c2ccc(S(=O)(=O)N3CCOCC3)o2)cc1	-9	-10	3	3	-5	64*	95	91
COc1ccc(CNC(=O)c2cc3ccccc3oc2=O)cc1	5	-4	-1	9	1	63*	96	93
O=C(NCCN1CCOCC1)C(Sc1ccccc1)c1ccccc1 (stereo not drawn)	-8	6	3	2	-6	90	·	·
SMILES	ARFGAP1 inh	procasp3 activ	LANA-H2B inh	procasp7 counter	ASAP1 inh	CR mimetic SO	Superoxide pick	DHE fluor count
Cc1ccc(O)c(CNc2nc3ccccc3n2C(C)C)c1	4	5	-1	-2	3	111	·	·
O=C(/C=C/c1ccc(OC2CSC2)cc1)c1ccc(Cl)cc1	0	-4	-2	12	10	63*	99	86
OC(CN1CCCCC1)Cn1c2ccccc2c2ccccc21 (stereo not drawn)	-4	-6	-1	-5	-5	46*	95	102
COc1ccc(C(=O)NCC(=O)OCC(=O)NC(=O)c2ccc(C(C)(C)C)cc2)cc1OC	5	6	-1	0	-1	145	·	·
Nc1ccccc1-c1nc2ccccc2[nH]c1=O	2	·	-4	·	3	109	·	·
COC(=O)c1ccccc1NC(=O)NCc1ccccc1	-6	-2	-10	-7	6	107	·	·
CN1C(=O)CCC(CCC(=O)O)(c2ccccc2O)C1=O (stereo not drawn)	2	-7	-7	-4	0	63*	103	106
CCOC(=O)CCc1c(C)nc2cc(-c3ccc(Cl)cc3)[nH]n2c1=O	6	3	0	-3	-6	89	·	·
O=C(C(=O)N1CCC(CNC(=O)c2sc3ccccc3c2Cl)CC1)c1cccs1	7	·	·	·	13	·	·	·
COc1ccc(-c2nnn(CC(=O)NCc3ccc4c(c3)OCO4)n2)cc1OC	6	7	-3	5	11	129	·	·
CC(C)(C)Nc1ncnc2c1cnn2-c1ccccc1	2	13	-5	1	1	87	100	95
CCc1nonc1NC(=O)c1oc2c(C)c(C)ccc2c1C	13	-10	·	-2	6	43*	98	89
N#C/C(=N\Nc1c(Cl)cccc1Cl)C(=O)NN	5	2	4	-2	-6	94	110	119
CCOc1ccc(C(=O)NC(=S)Nc2cccnc2)cc1[N+](=O)[O-]	-5	9	5	-3	0	91	·	·
CNc1ccc2c3c(cccc13)C(=O)N(C)C2=O	-8	-6	88*	-6	-1	97	·	·
COc1cc(/C=N/NC(=O)CSc2ccccn2)ccc1O	5	-4	-3	8	0	96	·	·
CCOc1ccccc1NC(=O)Cn1cnc2c(nnn2-c2cccc(OC)c2)c1=O	5	3	6	6	-4	103	·	·
CCOC(=O)CNC(=O)c1cccs1	4	14	0	-6	-17	100	·	·
O=C(Nc1ccccn1)c1cccs1	-1	10	4	14	-8	133	·	·
OC(COCC(F)(F)C(F)(F)C(F)(F)C(F)F)Cn1c2ccc(Cl)cc2c2cc(Cl)ccc21 (stereo not drawn)	·	-7	4	17	·	97	109	93
CCN(Cc1ccccc1)S(=O)(=O)c1ccc(C(=O)Nc2nnc(C)o2)cc1	-7	6	-6	-8	-4	82	87	100
